Among the data in ChEMBL document CHEMBL3817826, “H2S-Donating Doxorubicins May Overcome Cardiotoxicity and Multidrug Resistance” (J Med Chem, 2016) are Vmax and Activity values, retold here.

Active and inactive are the calls of the source. The rule behind the calls is not given here.

The test system of series [1] is U2OS. The experiment in a line: Activity at PgP in human U2OS/[…] cells assessed as Vmax for doxorubicin measured per mg of protein incubated for 20 mins by fluorimetrical analysis (reference value: […] +/- […] nmol/min). The class given is cell-based.
In series [2] the test system is H9c2. The experiment in a line: Cytotoxicity in rat H9c2 cells at 5 uM incubated for 24 hrs by LDH release-based spectrofluorimetrical analysis relative to control. It counts as cell-based. The conditions noted are these: h9c2, 24 h. In outline: (§1)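 Cells exposed 24 h to 5 μM drug in DMEM with 10% FBS at 37 °C, 5% CO2. Medium spun 12,000 × g 5 min. Cells sonicated in 82.3 mM triethanolamine phosphate-HCl pH 7.6. LDH in medium and lysate followed 6 min at 340 nm. Extracellular LDH reported as % of total dish activity, duplicate, n = 3, mean ± SD.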
(In general: LDH in the medium is a marker of cell lysis.)

The subject of series [3] is H9c2. The experiment in a line: Effect on doxorubicin accumulation in rat H9c2 cells at 5 uM incubated for 24 hrs by fluorimetrical analysis. The class given is functional, cell-based.
Series [4] relates to H9c2. As to the kind of experiment: Reduction of doxorubicin-mediated cytotoxicity in rat H9c2 cells at 5 uM incubated for 24 hrs by LDH release-based spectrofluorimetrical analysis relative to control. The class given is functional, cell-based.
The subject of series [5] is U2OS. As to the kind of experiment: Increase in doxorubicin accumulation in human U2OS/DX30 cells at 5 uM incubated for 24 hrs by fluorimetrical analysis. The class given is functional, cell-based.
Series [6] has as its system U2OS. As to the kind of experiment: Increase in doxorubicin accumulation in human U2OS/DX100 cells at 5 uM incubated for 24 hrs by fluorimetrical analysis. The class given is functional, cell-based.
The test system of series [7] is U2OS. The experiment in a line: Effect on doxorubicin accumulation in human U2OS/DX580 cells at 5 uM incubated for 24 hrs by fluorimetrical analysis. The class given is functional, cell-based.
Series [8] has as its system U2OS. As to the kind of experiment: Increase in doxorubicin-mediated cytotoxicity in human U2OS/DX30 cells at 5 uM incubated for 24 hrs by LDH release-based spectrofluorimetrical analysis relative to control. It counts as functional, cell-based. The method, boiled down:
as §1

In series [9] the test system is U2OS. As to the kind of experiment: Increase in doxorubicin-mediated cytotoxicity in human U2OS/DX100 cells at 5 uM incubated for 24 hrs by LDH release-based spectrofluorimetrical analysis relative to control. The class given is functional, cell-based. In outline:
as §1

For series [10], the system named is U2OS. As to the kind of experiment: Effect on doxorubicin-mediated cytotoxicity in human U2OS/DX580 cells at 5 uM incubated for 24 hrs LDH release-based spectrofluorimetrical analysis relative to control. It counts as functional, cell-based. In outline:
as §1

The test system of series [11] is H9c2. The experiment in a line: Cytotoxicity in rat H9c2 cells assessed as reduction in basal ROS level at 5 uM incubated for 24 hrs by DCFDA-AM probe-based fluorimetrical analysis. It counts as cell-based. The conditions noted are these: h9c2, 24 h. The method, boiled down: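 After 24 h at 5 μM, 1×10^6 cells in 0.5 mL PBS were loaded with 5 μM DCFDA-AM for 30 min at 37 °C, spun and resuspended. Fluorescence read at ex 492/em 517 nm, expressed as nmol ROS/mg cell protein. Duplicate, n = 3, mean ± SD.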

Series [12] concerns H9c2. As to the kind of experiment: Cytotoxicity in rat H9c2 cells assessed as reduction in basal ROS level at 5 uM incubated for 24 hrs in presence of hydroxocobalamin by DCFDA-AM probe-based fluorimetrical analysis. The conditions noted are these: h9c2, 24 h. It counts as cell-based. In outline: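 H9c2 cells held 24 h with 5 μM drug plus 100 μM hydroxocobalamin, then loaded with 5 μM DCFDA-AM for 30 min at 37 °C. Fluorescence read at 492/517 nm, expressed as nmol ROS/mg protein. Duplicate, n = 3.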

Series [13] relates to H9c2. As to the kind of experiment: Cytotoxicity in rat H9c2 cells at 5 uM incubated for 24 hrs in presence of hydroxocobalamin by LDH release-based spectrofluorimetrical analysis relative to control. It counts as cell-based. The conditions noted are these: h9c2, 24 h. The method, boiled down: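 H9c2 cardiomyocytes given 5 μM drug for 24 h with 100 μM hydroxocobalamin as H2S scavenger. LDH measured at 340 nm over 6 min in medium and lysate. Extracellular activity taken as % of total, duplicate, n = 3.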

Series [14] has as its system H9c2. As to the kind of experiment: Cytotoxicity in rat H9c2 cells at 5 uM coincubated with doxorubicin for 24 hrs in presence of hydroxocobalamin by LDH release-based spectrofluorimetrical analysis relative to control. It counts as cell-based. The conditions noted are these: h9c2, 24 h.
Series [15] deals with U2OS. As to the kind of experiment: Reduction of doxorubicin-mediated cytotoxicity in human U2OS cells at 5 uM incubated for 24 hrs by DCFDA-AM probe-based fluorimetrical analysis relative to control. The class given is functional, cell-based.
The test system of series [16] is U2OS. The experiment in a line: Reduction of doxorubicin-mediated ROS accumulation in human U2OS/DX100 cells at 5 uM incubated for 24 hrs by DCFDA-AM probe-based fluorimetrical analysis relative to control. The class given is functional, cell-based.
Series [17] has as its system U2OS. As to the kind of experiment: Reduction of doxorubicin-mediated ROS accumulation in human U2OS/DX30 cells at 5 uM incubated for 24 hrs by DCFDA-AM probe-based fluorimetrical analysis relative to control. The class given is functional, cell-based.
In series [18] the test system is U2OS. As to the kind of experiment: Reduction of doxorubicin-mediated ROS accumulation in human U2OS/DX580 cells at 5 uM incubated for 24 hrs by DCFDA-AM probe-based fluorimetrical analysis relative to control. It counts as functional, cell-based.

For `O=C(O)c1ccc(-c2ssc(=S)c2-c2ccccc2)cc1`, the Vmax in the series on U2OS [1] was 16 nmol/min/mg. In addition, the Activity result is reported as “Non-toxic” with H9c2 [2]; “Non-toxic” in the series on H9c2 [11]; “Toxic” with H9c2 [12]; “Toxic” with H9c2 [13]; “Toxic” with H9c2 [14]. In addition, the result with H9c2 [3], in the series with U2OS [7] and in the series on U2OS [10] was inactive. Moreover, the result with H9c2 [4], with U2OS [5], with U2OS [6], with U2OS [8], in the series with U2OS [9] and in the series on U2OS [15] was Active. Besides, the result in the series with U2OS [16], in the series on U2OS [17] and in the series on U2OS [18] was Active.

As usually defined, the Vmax is the top rate of the reaction or transport when substrate is in excess.
